ChEMBL document CHEMBL1122821, “Synthesis and some pharmacological properties of 18 potent O-alkyltyrosine-substituted antagonists of the vasopressor responses to arginine-vasopressin” (J Med Chem, 1985)
Starred links: 1 amine or outer side, 2 acyl side, 3 side chain; linkers in the order of their positions; H or OH if unused. Positions of bridges follow the written chain, without caps; N, C: chain ends. Non-standard residues stand in square brackets, D forms with d. Residues, ends and D or L forms follow the SMILES beside them. X2 = O=C(CC1(S[*:2])CCCCC1)[*:1]

Experiments:
Rattus norvegicus [1] = test: In vivo anti-vasopressor activity measured as the negative logarithm of the effective dose / the estimated volume of distribution (67 mL/kg); format: ADME, organism-based; conditions: read-out: pA2 (converted)
Procedure, shortened: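 Rats treated with phenoxybenzamine under urethane anesthesia. Pressor responses to the USP posterior pituitary standard were given intravenously. Effective dose (nmol/kg) was interpolated on a log scale; means ± SE of at least four estimates. pA2 = −log(effective dose / 67 mL/kg).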

Rattus norvegicus [2] = species on record: Rattus norvegicus; test: Antidiuretic activity was evaluated for the compound in rats under ethanol anesthesia; antagonist; format: functional, Urine
Procedure, shortened: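 Rats under ethanol anesthesia, with USP posterior pituitary reference standard as agonist. Each peptide was given at a high and a low dose, bracketing the dose that cuts the response to 2x units of agonist to the 1x-unit response. Effective dose (nmol/kg) was interpolated on a log scale. In vivo pA2 = −log(effective dose / 67 mL/kg). Means ± SE of at least four estimates.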

Rattus norvegicus [3] = species on record: Rattus norvegicus; test: In vitro anti-oxytocic potency was evaluated in the absence of Mg2+; format: functional; conditions: read-out: pA2 (converted)
Procedure, shortened: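 Isolated rat uterus in medium containing no Mg2+. USP posterior pituitary reference standard used as agonist. In vitro pA2 values were derived as in Bankowski et al.; means ± SE.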

Rattus norvegicus [4] = species on record: Rattus norvegicus; test: In vitro anti-oxytocic potency was evaluated in the presence of 0.5 mM of Mg2+; format: functional; conditions: read-out: pA2 (converted)
Procedure, shortened: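 Isolated rat uterus in medium containing 0.5 mM Mg2+. USP posterior pituitary reference standard used as agonist. In vitro pA2 values were derived as in Bankowski et al.; means ± SE.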

Rattus norvegicus [5] = test: In vivo antidiuretic activity in rats under ethanol anesthesia.; format: functional, Urine
Procedure, shortened: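 Rats under ethanol anesthesia, with the USP posterior pituitary reference standard as reference. Agonistic activity is expressed in units per milligram.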

Compound	Kb (Rattus norvegicus [1]) [nM]	Activity (Rattus norvegicus [2]) [mg]	Kb (Rattus norvegicus [3]) [nM]	Kb (Rattus norvegicus [4]) [nM]	Activity (Rattus norvegicus [5]) [units/mg]
CCOc1ccc(C[C@@H]2NC(=O)CC3(CCCCC3)SSC[C@@H](C(=O)N3CCC[C@H]3C(=O)N[C@H](CCCN=C(N)N)C(=O)NCC(N)=O)NC(=O)[C@H](CC(N)=O)NC(=O)[C@H](C(C)C)NC(=O)[C@H](Cc3ccccc3)NC2=O)cc1 (Y(Et)FVNCP[dR]G-NH2; linker N-5 via X2)	6.92	7.57	–	–	–
CCOc1ccc(C[C@@H]2NC(=O)CC3(CCCCC3)SSC[C@@H](C(=O)N3CCC[C@H]3C(=O)N[C@@H](CCCN=C(N)N)C(=O)NCC(N)=O)NC(=O)[C@H](CC(N)=O)NC(=O)[C@H](C(C)C)NC(=O)[C@H](Cc3ccccc3)NC2=O)cc1 (Y(Et)FVNCPRG-NH2; linker N-5 via X2)	–	7.1	9.55	87.1	–
COc1ccc(C[C@@H]2NC(=O)CC3(CCCCC3)SSC[C@@H](C(=O)N3CCC[C@H]3C(=O)NC(CCCN=C(N)N)C(=O)NCC(N)=O)NC(=O)[C@H](CC(N)=O)NC(=O)[C@H](CCC(N)=O)NC(=O)[C@H](Cc3ccccc3)NC2=O)cc1 (stereo in doubt)	3.89	–	28.2	15.5	0.23
